How the values were obtained:
HCT-116 [1] = test: in vitro antitumor activity against HCT116 tumor cell lines; format: functional; settings: Homo sapiens
[2] = system: Panel ovarian (Carcinoma cell lines); test: log molar concentration required to cause total growth inhibition of ovarian tumor cell lines; format: functional; settings: Homo sapiens, read-out: Log TGI (converted)
How it was run: (§1)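 TGI from the NCI 60 human tumor cell line in vitro screen: log of the molar drug concentration causing total growth inhibition, reported for the named cell panel.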

[3] = system: Panel CNS (Carcinoma cell lines); test: log molar concentration required to cause total growth inhibition of CNS cancer cell lines; format: functional; settings: Homo sapiens, read-out: Log TGI (converted); how it was run: as §1
[4] = system: Panel colon (Carcinoma cell lines); test: log molar concentration required to cause total growth inhibition of colon tumor cell lines; format: functional; settings: Homo sapiens, read-out: Log TGI (converted); how it was run: as §1
NSCLC = test: log molar concentration required to cause total growth inhibition of non-small cell lung tumor cell lines; format: functional; settings: Homo sapiens, read-out: Log TGI (converted); how it was run: as §1
[5] = system: Panel prostate (Carcinoma cell lines); test: log molar concentration required to cause total growth inhibition of prostate tumor cell lines; format: functional; settings: Homo sapiens, read-out: Log TGI (converted); how it was run: as §1
Tumor Cell line [6] = test: (§2) log molar concentration required to cause total growth inhibition of leukemic tumor cell lines; format: functional; settings: Homo sapiens, read-out: Log TGI (converted); how it was run: as §1
Tumor Cell line [7] = test: log molar concentration required to cause total growth inhibition of NCI 's human tumor cell lines; format: functional; settings: read-out: Log TGI (converted)
How it was run: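 NCI 60 human tumor cell line in vitro screen. TGI is the log molar concentration giving total growth inhibition, calculated from all cell lines tested.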

MDA-N [8] = test: in vitro antitumor activity against MDA-N tumor cell lines; format: functional; settings: Homo sapiens
SK-MEL-5 [9] = test: in vitro antitumor activity against SK-MEL-5 tumor cell lines; format: functional; settings: Homo sapiens
[10] = system: Panel breast (Carcinoma cell lines); test: log molar concentration required to cause total growth inhibition of breast tumor cell lines; format: functional; settings: Homo sapiens, read-out: Log TGI (converted); how it was run: as §1
OVCAR-3 [11] = test: in vitro antitumor activity against OVCAR-3 tumor cell lines; format: functional; settings: Homo sapiens
PC-3 [12] = test: in vitro antitumor activity against PC-3 tumor cell lines; format: functional; settings: Homo sapiens
SF-295 [13] = test: in vitro antitumor activity against SF-295 tumor cell lines; format: functional; settings: Homo sapiens
[14] = system: Panel renal (Carcinoma cell lines); test: log molar concentration required to cause total growth inhibition of renal tumor cell lines; format: functional; settings: Homo sapiens, read-out: Log TGI (converted); how it was run: as §1
Tumor Cell line [15] = test: in vitro antitumor activity against NCI 's human tumor cell lines; format: functional; settings: read-out: Average log GI50 (converted)
How it was run: (§3)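 NCI in vitro screen of 60 human tumor cell lines. […] The value is calculated from all cell lines tested.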

NCI-H460 [16] = test: in vitro antitumor activity against NCI-H460 tumor cell lines; format: functional; settings: Homo sapiens
CAKI-1 [17] = test: in vitro antitumor activity against CAKI-1 tumor cell lines; format: functional; settings: Homo sapiens
Tubulin = Tubulin (Bos taurus, UniProt Q6B856+Q862L2+Q862F3); test: Inhibition of tubulin polymerization; format: functional
U-251 [18] = test: in vitro antitumor activity against U-251 tumor cell lines; format: functional; settings: Homo sapiens
Melanoma tumor cell line = test: log molar concentration required to cause total growth inhibition of melanomic tumor cell lines; format: functional; settings: Homo sapiens, read-out: Log TGI (converted); how it was run: as §1
MDA-MB-435 [19] = test: in vitro antitumor activity against MAD-MB-435NCI 's human tumor cell lines; format: functional
HL-60 [20] = test: in vitro antitumor activity against HL-60(TB) tumor cell lines; format: functional; settings: Homo sapiens
HCT-116 [21] = test: In vitro antitumor activity against HCT116 tumor cell lines; format: functional; settings: Homo sapiens
CAKI-1 [22] = test: In vitro antitumor activity against CAKI-1 tumor cell lines; format: functional; settings: Homo sapiens
SK-MEL-5 [23] = test: In vitro antitumor activity against SK-MEL-5 tumor cell lines; format: functional; settings: Homo sapiens
MDA-N [24] = test: In vitro antitumor activity against MDA-N tumor cell lines; format: functional; settings: Homo sapiens
MDA-MB-435 [25] = test: In vitro antitumor activity against MDA-MB-435 NCI 's human tumor cell lines; format: functional
Tubulin (Bos taurus) = Tubulin (Bos taurus) (UniProt Q6B856+Q862L2+Q862F3); test: Inhibition of radiolabeled colchicine binding to tubulin; format: protein assay; parameters: concentration or dose not given beside the values; settings: concentration not given here
How it was run: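 Measured by DEAE-cellulose filter binding. The 0.1 mL mixture held bovine brain tubulin 1.0 µM, 1.0 M monosodium glutamate (pH 6.6), 1 mM MgCl2, 0.1 mM GTP, 5.0 µM [3H]colchicine, 5% DMSO and inhibitor at 5.0 µM. It was incubated 20 min at 37 °C, filtered through two DEAE-cellulose papers, washed with water and counted by liquid scintillation.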

Leukemic tumor cell line = test: as §2; format: functional; settings: Homo sapiens, read-out: Log TGI (converted); how it was run: as §1
[26] = system: Panel CNS (Carcinoma cell lines); test: log molar concentration required to cause total growth inhibition of CNS cancer tumor cell lines; format: functional; settings: Homo sapiens, read-out: Log TGI (converted); how it was run: as §1
NCI-H460 [27] = test: In vitro antitumor activity against NCI-H460 tumor cell lines; format: functional; settings: Homo sapiens
PC-3 [28] = test: In vitro antitumor activity against PC-3 tumor cell lines; format: functional; settings: Homo sapiens
U-251 [29] = test: In vitro antitumor activity against U-251 tumor cell lines; format: functional; settings: Homo sapiens
OVCAR-3 [30] = test: In vitro antitumor activity against OVCAR-3 tumor cell lines; format: functional; settings: Homo sapiens
SF-295 [31] = test: In vitro antitumor activity against SF-295 tumor cell lines; format: functional; settings: Homo sapiens
Tumor Cell line [32] = test: In vitro antitumor activity against NCI 's human tumor cell lines; format: functional; settings: read-out: Average log GI50 (converted); how it was run: as §3
HL-60 [33] = test: In vitro antitumor activity against HL-60(TB) tumor cell lines; format: functional; settings: Homo sapiens

Oc1cc(-c2cccc(Cl)c2)nc2ncccc12
GI50 (HCT-116 [1]): 28.8 nM | TGI [2]: 31600 nM | TGI [3]: 16600 nM | TGI [4]: 16200 nM | TGI (NSCLC): 85100 nM | TGI [5]: 2630 nM | TGI (Tumor Cell line [6]): 38900 nM | TGI (Tumor Cell line [7]): 24000 nM | GI50 (MDA-N [8]): 17.4 nM | GI50 (SK-MEL-5 [9]): 52.5 nM | TGI [10]: 1170 nM | GI50 (OVCAR-3 [11]): 45.7 nM | GI50 (PC-3 [12]): 22.4 nM | GI50 (SF-295 [13]): 63.1 nM | TGI [14]: 49000 nM | GI50 (Tumor Cell line [15]): 229 nM | GI50 (NCI-H460 [16]): 87.1 nM | GI50 (CAKI-1 [17]): 56.2 nM | IC50 (Tubulin): 1500 nM | GI50 (U-251 [18]): 145 nM | TGI (Melanoma tumor cell line): 97700 nM | GI50 (MDA-MB-435 [19]): < 10 nM | GI50 (HL-60 [20]): 10.5 nM

Cc1cnc2[nH]c(-c3cccc(F)c3)cc(=O)c2c1
GI50 (HCT-116 [21]): 24 nM | GI50 (CAKI-1 [22]): 28.2 nM | TGI [2]: 26900 nM | GI50 (SK-MEL-5 [23]): 28.2 nM | GI50 (MDA-N [24]): 11.8 nM | TGI [4]: 324 nM | TGI (NSCLC): 16200 nM | GI50 (MDA-MB-435 [25]): < 10 nM | TGI [5]: 692 nM | inhibition (Tubulin (Bos taurus)): 43% | TGI (Leukemic tumor cell line): 2690 nM | TGI (Tumor Cell line [7]): 5130 nM | TGI [26]: 3090 nM | GI50 (NCI-H460 [27]): 38.9 nM | GI50 (PC-3 [28]): 34.7 nM | TGI [10]: 537 nM | GI50 (U-251 [29]): 40.7 nM | GI50 (OVCAR-3 [30]): 13.5 nM | TGI [14]: 55000 nM | GI50 (SF-295 [31]): 27.5 nM | IC50 (Tubulin): 630 nM | GI50 (Tumor Cell line [32]): 50.1 nM | TGI (Melanoma tumor cell line): 32400 nM | GI50 (HL-60 [33]): 20.4 nM

Cc1cccc(-c2cc(O)c3cccnc3n2)c1
GI50 (HCT-116 [1]): 22.4 nM | GI50 (MDA-N [8]): < 10 nM | GI50 (SK-MEL-5 [9]): 25.7 nM | GI50 (OVCAR-3 [11]): 41.7 nM | GI50 (PC-3 [12]): 42.7 nM | GI50 (SF-295 [13]): 37.1 nM | GI50 (Tumor Cell line [15]): 95.5 nM | GI50 (NCI-H460 [16]): 25.7 nM | GI50 (CAKI-1 [17]): 37.1 nM | IC50 (Tubulin): 3300 nM | GI50 (U-251 [18]): 44.7 nM | GI50 (MDA-MB-435 [19]): < 10 nM | GI50 (HL-60 [20]): 19.1 nM

Source: ChEMBL document CHEMBL1130393, “Antitumor agents. 178. Synthesis and biological evaluation of substituted 2-aryl-1,8-naphthyridin-4(1H)-ones as antitumor agents that inhibit tubulin polymerization” (J Med Chem, 1997)
